These results are taken from ChEMBL document CHEMBL1122646, “Synthesis of pyridine derivatives of L-phenylalanine as antisickling reagents” (1984).

Structures are written as SMILES.

Assay type in all cases: functional
A short description of assay [1]: Antisickling activity and change in mean corpuscular hemoglobin ratio was reported at a concentration of 3.65 mM. Summed up:
(§1)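 Erythrocytes incubated with compound as in the morphological assay (PBS pH 7.2, 295 mosmol/kg, 0.5% BSA, 37 °C) but at 10% hematocrit. Triplicate readings on each of three aliquots taken 1 to 3 h after exposure. Lysis and cyanomet-Hb conversion, then MCHC read on a Coulter hemoglobinometer. Values averaged over nine measurements and expressed as MCHC0/MCHC.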

Assay [2] can be described thus: Antisickling activity and change in mean corpuscular hemoglobin ratio was reported at a concentration of 1.35 mM. In outline: as §1
Assay [3] in a line: Antisickling activity and change in mean corpuscular hemoglobin ratio was reported at a concentration of 4.80 mM. In outline: as §1
The nature of assay [4]: Antisickling activity and percentage of cells sickled after incubation in 3 mM solution under oxygen content 20.1% was reported at normal atmospheric pressure. In outline:
(§2)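 Washed homozygous SS erythrocytes (HbF <8%, MCHC 33.5 g %, stored 4 °C, used within 24 h) at 1.0% hematocrit in PBS pH 7.2 (295 mosmol/kg, 0.5% w/v BSA) with 3 mM compound. Incubated 1 h at 37 °C with rotation. Cells were air-exposed 10 min, deoxygenated with 4.06% O2/4.4% CO2/N2, or deoxygenated with N2 alone. PO2 measured, then anaerobic fixation, 30 min RT.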

Assay [5] is described as follows: Aantisickling activity and percentage of cells sickled after incubation in 3 mM solution under oxygen content 0.0% was reported. In outline:
as §2

Assay [6] is described as follows: Antisickling activity and percentage of cells sickled after incubation in 3 mM solution under oxygen content 4.06% was reported at 30.8 mm of Hg pressure. Summed up:
as §2

Assay [7] can be described thus: Effect of 3 mM of compound on homozygous sickle cells at a total oxygen saturation of 47% and estimates of volume fraction of HbS polymer present was determined. Summed up: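 Homozygous SS cells (MCHC 33.9 g %) at 1% Hct with 3 mM compound, deoxygenated at 37 °C with 4.06% O2 gas (47% total O2 saturation per O2 affinity curve in PBS pH 7.392). Suspension forced through a 5-μm polycarbonate membrane at 3.1 cmHg. Passed cells weighed after 5-6 min, corrected for interstitial solvent with 3H-methoxyinulin. R = deoxygenated/oxygenated recovered weight. fp calculated with Cp 0.69 g/cm3 and Cs0 0.164 g/cm3.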

The nature of assay [8]: Antisickling activity and change in mean corpuscular hemoglobin ratio was reported at a concentration of 2.55 mM. In outline: as §1

Consider `Cl.Cl.NC(Cc1ccccc1)C(=O)Nc1ccccn1` (centres undefined), for which the Ratio turned out to be 1.11 in assay [1], 1.04 in assay [2], 1.15 in assay [3] and 1.08 in assay [8]. Further, the Cells sickled is 9.1% in assay [4], 71.1% in assay [5] and 32.6% in assay [6]. Also, the fp in assay [7] is recorded as 0.24.

In the case of `Cl.Cl.NC(Cc1ccccc1)C(=O)Nc1cccnc1` (centres undefined), the Ratio in assay [1] came to 1.13; in assay [2], 1.05; in assay [3] it was 1.17; in assay [8] it was 1.07. Also, the values for the Cells sickled in assay [4], in assay [5] and in assay [6] were 11.4%, 59% and 23.6%, respectively. In assay [7], the fp was 0.24.

Consider `Cl.Cl.NC(Cc1ccccc1)C(=O)Nc1ccncc1` (centres undefined), for which the Cells sickled in assay [4] is listed as 10.2%; in assay [5], 70.8%; in assay [6] it was 25.2%.
